# According to ChEMBL document CHEMBL1125337, “Synthesis and antibacterial activity of a series of basic amides of teicoplanin and deglucoteicoplanin with polyamines” (J Med Chem, 1992):
# Assays:
# [1] = tested on: Staphylococcus epidermidis; test: Minimum inhibitory concentration against Staphylococcus epidermidis ATCC 12228; format: functional
# How it was run: (§1)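 MIC (µg/mL) by microbroth dilution in Iso-Sensitest broth; final inoculum 10^4 cfu/mL; 24 h at 37 °C in air.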
# Klebsiella pneumoniae [2] = test: Minimum inhibitory concentration of compound was determined against Klebsiella pneumoniae L 1499; format: functional; how it was run: as §1
# Shigella dysenteriae = test: Minimum inhibitory concentration of compound was determined against Shigella dysentariae L155; format: functional
# Salmonella typhimurium = test: Minimum inhibitory concentration of compound was determined against Salmonella Typhimurium L 35; format: functional, Salmonella enterica subsp. enterica serovar Typhimurium; details: Salmonella enterica; how it was run: as §1
# Pseudomonas aeruginosa [3] = test: Minimum inhibitory concentration of compound was determined against Pseudomonas aeruginosa L 1498; format: functional; how it was run: as §1
# Bacteroides fragilis [4] = test: Minimum inhibitory concentration of compound was determined against Bacteroides fragilis L 1236; format: functional
# How it was run: (§2)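 Microbroth dilution MIC (µg/mL) in Wilkins-Chalgren broth, final inoculum 10^5 cfu/mL, incubated 48 h in an anaerobic chamber.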
# Klebsiella pneumoniae [5] = test: Minimum inhibitory concentration of compound was determined against Klebsiella pneumoniae L 1481; format: functional; how it was run: as §1
# [6] = tested on: Staphylococcus haemolyticus; test: Minimum inhibitory concentration against Staphylococcus haemolyticus L 602; format: functional; how it was run: as §1
# Streptococcus pneumoniae = test: Minimum inhibitory concentration against Streptococcus pneumoniae L 44; format: functional
# How it was run: (§3)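 MIC (µg/mL) by microbroth dilution in Todd-Hewitt broth, final inoculum 10^4 cfu/mL, incubated 24 h at 37 °C in air.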
# Escherichia coli [7] = test: Minimum inhibitory concentration of compound was determined against Escherichia coli L 1513; format: functional; how it was run: as §1
# Shigella sonnei = test: Minimum inhibitory concentration of compound was determined against Shigella sonnei L 363; format: functional; how it was run: as §1
# Proteus vulgaris [8] = test: Minimum inhibitory concentration of compound was determined against Proteus vulgaris L 1539; format: functional; how it was run: as §1
# Proteus mirabilis [9] = test: Minimum inhibitory concentration of compound was determined against Proteus mirabilis L 1157; format: functional; how it was run: as §1
# Serratia marcescens [10] = test: Minimum inhibitory concentration of compound was determined against Serratia marcescens L 1506; format: functional; how it was run: as §1
# Enterobacter cloacae [11] = test: Minimum inhibitory concentration of compound was determined against Enterobacter cloacae L 1485; format: functional; how it was run: as §1
# Escherichia coli [12] = test: Minimum inhibitory concentration of compound was determined against Escherichia coli L 1572; format: functional; how it was run: as §1
# Pseudomonas aeruginosa [13] = test: Minimum inhibitory concentration of compound was determined against Pseudomonas aeruginosa L 1533; format: functional; how it was run: as §1
# Escherichia coli [14] = test: Minimum inhibitory concentration against Escherichia coli L 47; format: functional; how it was run: as §1
# Pseudomonas aeruginosa [15] = test: Minimum inhibitory concentration of compound was determined against Pseudomonas aeruginosa L 1138; format: functional; how it was run: as §1
# Proteus mirabilis [16] = test: Minimum inhibitory concentration of compound was determined against Proteus mirabilis L 1356; format: functional; how it was run: as §1
# Escherichia coli [17] = test: Minimum inhibitory concentration of compound was determined against Escherichia coli L 1536; format: functional; how it was run: as §1
# Escherichia coli [18] = test: Minimum inhibitory concentration of compound was determined against Escherichia coli L 1153; format: functional; how it was run: as §1
# Bacteroides fragilis [19] = test: Minimum inhibitory concentration of compound was determined against Bacteroides fragilis L 1010; format: functional; how it was run: as §2
# Proteus vulgaris [20] = test: Minimum inhibitory concentration against Proteus vulgaris ATCC 881; format: functional; how it was run: as §1
# Enterobacter cloacae [21] = test: Minimum inhibitory concentration of compound was determined against Enterobacter cloacae L 1504; format: functional; how it was run: as §1
# Enterococcus faecalis = test: Minimum inhibitory concentration against Enterococcus faecalis ATCC 7080; format: functional
# How it was run: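 Microbroth dilution MIC (µg/mL), final inoculum 10^4 cfu/mL, incubated 24 h at 37 °C in air.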
# Escherichia coli [22] = test: Minimum inhibitory concentration of compound was determined against Escherichia coli L 1347; format: functional; how it was run: as §1
# Staphylococcus aureus = test: Minimum inhibitory concentration against Staphylococcus aureus L 165; format: functional; how it was run: as §1
# Serratia marcescens [23] = test: Minimum inhibitory concentration of compound was determined against Serratia marcescens L 1488; format: functional; how it was run: as §1
# Escherichia coli [24] = test: Minimum inhibitory concentration of compound was determined against Escherichia coli L 1484; format: functional; how it was run: as §1
# Pseudomonas aeruginosa [25] = test: Minimum inhibitory concentration of compound was determined against Pseudomonas aeruginosa L 1348; format: functional; how it was run: as §1
# Streptococcus pyogenes [26] = test: Efficacy of compound administered subcutaneously against Streptococcus pyogenes L 49 Septicemia in mouse; format: functional; details: sc
# How it was run: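 Mice were infected intraperitoneally with about 10^5 Strep. pyogenes L 49 cells, about 100 times the 50% lethal dose. Groups of 5–8 mice were treated once right after challenge, by the route stated in the line. ED50 (mg/kg) was derived from percentage survival at each dose on day 7 (Spearman-Kärber).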
# Pseudomonas aeruginosa [27] = test: Minimum inhibitory concentration against Pseudomonas aeruginosa ATCC 10145; format: functional; how it was run: as §1
# Streptococcus pyogenes [28] = test: Minimum inhibitory concentration against Streptococcus pyogenes L 49; format: functional; how it was run: as §3
# Streptococcus pyogenes [29] = test: Minimum inhibitory concentration of compound was determined against Streptococcus pyogenes L 49 in mouse; format: functional
# Bacteroides fragilis [30] = test: Minimum inhibitory concentration of compound was determined against Bacteroides fragilis L 1011; format: functional; how it was run: as §2
# [31] = Association constant determined at pH 9; Value ranges from 5E4-7.5E4; format: ADME
# Mus musculus = organism: Mus musculus; test: Number of survivors mouse to that of treated with compound; 7 out of 8 survived; format: functional
# Escherichia coli [32] = test: Efficacy of compound administered subcutaneously against Escherichia coli L47 Septicemia in mouse; format: functional; details: sc
# How it was run: (§4)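 Mouse septicemia from intraperitoneal injection of about 10^4 cells of E. coli L 47, about 100 times the 50% lethal dose. Groups of five to eight mice each got a single dose immediately after infection, by the route stated in the line. ED50 in mg/kg was calculated from percent survivors at each dose on day 7 (Spearman-Kärber).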
# Escherichia coli [33] = test: Efficacy of compound administered intravenously against Escherichia coli L47 Septicemia in mouse; format: functional; details: iv; how it was run: as §4
# [34] = Association constant to Ac2-L-Lys-D-Ala-D-Ala determined at pH 9; Value ranges from 5E4-7.5E4
structure (smiles),measurement,setting,value
CNCCCN(C)C(=O)[C@H]1NC(=O)[C@H]2NC(=O)[C@H](NC(=O)[C@@H]3NC(=O)[C@H]4NC(=O)[C@@H](Cc5ccc(c(Cl)c5)Oc5cc3cc(c5O)Oc3ccc(cc3Cl)[C@H]2O)NC(=O)[C@H](N)c2ccc(O)c(c2)Oc2cc(O)cc4c2)c2ccc(O)c(c2)-c2c(O)cc(O)cc21,MIC,[1],0.063 µg/mL
same,MIC,Klebsiella pneumoniae [2],32 µg/mL
same,MIC,Shigella dysenteriae,4 µg/mL
same,MIC,Salmonella typhimurium,16 µg/mL
same,MIC,Pseudomonas aeruginosa [3],128 µg/mL
same,MIC,Bacteroides fragilis [4],64 µg/mL
same,MIC,Klebsiella pneumoniae [5],16 µg/mL
same,MIC,[6],0.063 µg/mL
same,MIC,Streptococcus pneumoniae,0.125 µg/mL
same,MIC,Escherichia coli [7],8 µg/mL
same,MIC,Shigella sonnei,8 µg/mL
same,MIC,Proteus vulgaris [8],128 µg/mL
same,MIC,Proteus mirabilis [9],64 µg/mL
same,MIC,Serratia marcescens [10],32 µg/mL
same,MIC,Enterobacter cloacae [11],32 µg/mL
same,MIC,Escherichia coli [12],8 µg/mL
same,MIC,Pseudomonas aeruginosa [13],128 µg/mL
same,MIC,Escherichia coli [14],2 µg/mL
same,MIC,Pseudomonas aeruginosa [15],64 µg/mL
same,MIC,Proteus mirabilis [16],32 µg/mL
same,MIC,Escherichia coli [17],8 µg/mL
same,MIC,Escherichia coli [18],4 µg/mL
same,MIC,Bacteroides fragilis [19],32 µg/mL
same,MIC,Proteus vulgaris [20],32 µg/mL
same,MIC,Enterobacter cloacae [21],32 µg/mL
same,MIC,Enterococcus faecalis,0.125 µg/mL
same,MIC,Escherichia coli [22],8 µg/mL
same,MIC,Staphylococcus aureus,0.063 µg/mL
same,MIC,Serratia marcescens [23],16 µg/mL
same,MIC,Escherichia coli [24],16 µg/mL
same,MIC,Pseudomonas aeruginosa [25],16 µg/mL
same,ED50,Streptococcus pyogenes [26],1.25 mg/kg
same,MIC,Pseudomonas aeruginosa [27],16 µg/mL
same,MIC,Streptococcus pyogenes [28],0.063 µg/mL
same,MIC,Streptococcus pyogenes [29],0.06 µg/mL
same,MIC,Bacteroides fragilis [30],32 µg/mL
NCCCNCCCNC(=O)[C@H]1NC(=O)[C@H]2NC(=O)[C@H](NC(=O)[C@@H]3NC(=O)[C@H]4NC(=O)[C@@H](Cc5ccc(c(Cl)c5)Oc5cc3cc(c5O)Oc3ccc(cc3Cl)[C@H]2O)NC(=O)[C@H](N)c2ccc(O)c(c2)Oc2cc(O)cc4c2)c2ccc(O)c(c2)-c2c(O)cc(O)cc21,MIC,[1],0.032 µg/mL
same,MIC,[6],0.125 µg/mL
same,MIC,Streptococcus pneumoniae,0.125 µg/mL
same,Ka,[31],50000 M⁻¹
same,MIC,Escherichia coli [14],1 µg/mL
same,MIC,Proteus vulgaris [20],32 µg/mL
same,MIC,Enterococcus faecalis,0.125 µg/mL
same,MIC,Staphylococcus aureus,0.063 µg/mL
same,ED50,Streptococcus pyogenes [26],1.65 mg/kg
same,MIC,Pseudomonas aeruginosa [27],8 µg/mL
same,MIC,Streptococcus pyogenes [28],0.063 µg/mL
same,MIC,Streptococcus pyogenes [29],0.13 µg/mL
NCCCN(CCCN)CCCNC(=O)[C@H]1NC(=O)[C@H]2NC(=O)[C@H](NC(=O)[C@@H]3NC(=O)[C@H]4NC(=O)[C@@H](Cc5ccc(c(Cl)c5)Oc5cc3cc(c5O)Oc3ccc(cc3Cl)[C@H]2O)NC(=O)[C@H](N)c2ccc(O)c(c2)Oc2cc(O)cc4c2)c2ccc(O)c(c2)-c2c(O)cc(O)cc21,MIC,[1],0.008 µg/mL
same,MIC,[6],0.063 µg/mL
same,MIC,Streptococcus pneumoniae,0.125 µg/mL
same,MIC,Escherichia coli [14],1 µg/mL
same,Survivors,Mus musculus,7
same,MIC,Proteus vulgaris [20],128 µg/mL
same,MIC,Enterococcus faecalis,0.125 µg/mL
same,ED50,Escherichia coli [32],40 mg/kg
same,MIC,Staphylococcus aureus,0.125 µg/mL
same,ED50,Streptococcus pyogenes [26],0.72 mg/kg
same,MIC,Pseudomonas aeruginosa [27],8 µg/mL
same,ED50,Escherichia coli [33],< 40 mg/kg
same,MIC,Streptococcus pyogenes [28],0.063 µg/mL
same,MIC,Streptococcus pyogenes [29],0.06 µg/mL
NCCCNCCCCNCCCNC(=O)[C@H]1NC(=O)[C@H]2NC(=O)[C@H](NC(=O)[C@@H]3NC(=O)[C@H]4NC(=O)[C@@H](Cc5ccc(c(Cl)c5)Oc5cc3cc(c5O)Oc3ccc(cc3Cl)[C@H]2O)NC(=O)[C@H](N)c2ccc(O)c(c2)Oc2cc(O)cc4c2)c2ccc(O)c(c2)-c2c(O)cc(O)cc21,MIC,[1],0.063 µg/mL
same,MIC,[6],0.125 µg/mL
same,MIC,Streptococcus pneumoniae,0.125 µg/mL
same,Ka,[34],75000 M⁻¹
same,MIC,Escherichia coli [14],2 µg/mL
same,MIC,Proteus vulgaris [20],64 µg/mL
same,MIC,Enterococcus faecalis,0.125 µg/mL
same,MIC,Staphylococcus aureus,0.063 µg/mL
same,ED50,Streptococcus pyogenes [26],0.41 mg/kg
same,MIC,Pseudomonas aeruginosa [27],8 µg/mL
same,MIC,Streptococcus pyogenes [28],0.063 µg/mL
same,MIC,Streptococcus pyogenes [29],0.06 µg/mL
